# Test results: ChEMBL document CHEMBL1122033, “Chemistry and hypoglycemic activity of N-[[(Dialkylamino)alkoxy]phenyl]benzamidines” (J Med Chem, 1982)
# Where “and” joins values, the source holds several entries; their conditions need not be identical. Equal values may be shown once.
# Columns and labels:
# [1] = test system: Monkey; test: Evaluated in normal, fasted monkey for the percentage reduction in blood glucose level as compared to pretreatment blood glucose values at a dose of 25 mg of free base / kg body weight administered orally; format: functional, Cercopithecidae
# In short: (§1)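 Male and female rhesus monkeys (2–3 kg) were food-deprived, with water, for 18 h. Pretreatment blood was taken from the popliteal vein. Dosing was oral by stomach tube, with repeat sampling 5 h post-dose. Results are percent reduction in blood glucose relative to pretreatment values.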
# [2] = test system: Monkey; test: Evaluated in normal, fasted monkey for the percentage reduction in blood glucose level as compared to pretreatment blood glucose values at a dose of 50 mg of free base / kg body weight administered orally; format: functional, Cercopithecidae; in short: as §1
# [3] = test system: Monkey; test: Evaluated in normal, fasted monkey for the percentage reduction in blood glucose level as compared to pretreatment blood glucose values at a dose of 60 mg of free base / kg body weight administered orally; format: functional, Cercopithecidae; in short: as §1
# [4] = Lethal dose required to produce 50% lethality in male and female carworth farms CF-1 strain mice weighing 16-25 g administered intraperitoneally; format: toxicity, organism-based; settings: both, CF-1, mouse, in vivo, ip
# In short: (§2)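 Four mice per dose level. Drug dissolved in distilled water and suspended in 0.5% carboxymethylcellulose or 0.5% gelatin, with pH adjusted by 1 N HCl or 1 N NaOH where the drug tolerated it. Doses logarithmically spaced, given orally or intraperitoneally. Mice observed 7 days after dosing. LD50 derived by the Bliss method, expressed in mg/kg.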
# [5] = (§3) Lethal dose required to produce 50% lethality in male and female carworth farms CF-1 strain mice weighing 16-25 g administered orally; format: toxicity, organism-based; settings: both, CF-1, mouse, in vivo, po; in short: as §2
# [6] = test system: Rattus norvegicus; test: Blood sugar lowering (hypoglycemic activity) in the glucose-primed rat at a dose of 100 mg/kg; Decrease in blood sugar level.; format: functional
# In short: (§4)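 Male Sprague–Dawley rats, 140–150 g, groups of six, fasted 16 h. Each rat got 100 mg glucose s.c. in 0.5 mL isotonic NaCl, then the test agent at once orally as an aqueous carboxymethylcellulose suspension (0.5 mL); controls got vehicle. At 2 h, under light ether, blood was taken by cardiac puncture. Glucose was read by Autoanalyzer (Hoffman method). Values are percent difference from vehicle controls.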
# [7] = test system: Rattus norvegicus; test: Evaluated in glucose-primed, fasted rat for the percentage reduction in blood glucose level as compared to control groups at a dose of 50 mg of free base / kg body weight administered orally; format: functional; in short: as §4
# [8] = test system: Rattus norvegicus; test: Evaluated in glucose-primed, fasted rat for the percentage reduction in blood glucose level as compared to control groups at a dose of 100 mg of free base / kg body weight administered orally; format: functional; in short: as §4
# [9] = test system: Rattus norvegicus; test: Evaluated in glucose-primed, fasted rat for the percentage reduction in blood glucose level as compared to control groups at a dose of 150 mg of free base / kg body weight administered orally; format: functional; in short: as §4
# [10] = test system: Rattus norvegicus; test: Evaluated in glucose primed, adrenalectomized rat for the percentage reduction in blood glucose level as compared to pretreatment blood glucose values at a dose of 25 mg of free base / kg body weight administered orally; format: functional
# In short: (§5)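 Male Sprague–Dawley rats were adrenalectomized 7 days before testing, fasted 16 h, and given 100 mg glucose s.c. per rat. Drug was given orally at once; controls received an equal volume of saline. Blood was taken by cardiac puncture after 2 h. Percent reduction in blood glucose is versus pretreatment values.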
# [11] = test system: Rattus norvegicus; test: Evaluated in alloxanized, diabetic rat for the percentage reduction in blood glucose level as compared to pretreatment blood glucose values at a dose of 100 mg of free base / kg body weight administered orally; format: functional
# In short: (§6)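 Three days later, rats positive for urine glucose (reagent strip) formed groups of six. Tail-vein blood was taken before oral dosing and again at 5 h. Percent reduction is versus pretreatment glucose.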
# [12] = test system: Rattus norvegicus; test: Evaluated in alloxanized, diabetic rat for the percentage reduction in blood glucose level as compared to pretreatment blood glucose values at a dose of 150 mg of free base / kg body weight administered orally; format: functional; in short: as §6
# [13] = test system: Cavia porcellus; test: Evaluated in normal, fasted guinea pig for the percentage reduction in blood glucose level as compared to pretreatment blood glucose values at a dose of 100 mg of free base / kg body weight administered orally
# [14] = Lethality in 50% (LD50) of male and female CF-1 strain mice weighing 16-25g, intraperitoneal administration; format: ADME, organism-based; settings: both, CF-1, mouse, in vivo, ip; in short: as §2
# [15] = Dose that produces lethality in 50% (LD50) of male and female carworth farms CF-1 strain mice weighing 16-25 g oral (po) route of administration; format: ADME, organism-based; settings: both, CF-1, mouse, in vivo; in short: as §2
# [16] = test system: Rattus norvegicus; test: Compound was evaluated for the blood sugar lowering (hypoglycemic activity) in the glucose-primed rat at a dose of 100 mg/kg; Increase in blood sugar level.; format: functional; in short: as §4
# [17] = test system: Cavia porcellus; test: Evaluated in normal, fasted guinea pig for the percentage reduction in blood glucose level as compared to pretreatment blood glucose values at a dose of 100 mg of free base / kg body weight administered orally; format: functional
# In short: (§7)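 Male and female Hartley guinea pigs, 450–500 g, were food-deprived (water allowed) 18 h and split by sex into groups of four. A zero-time blood sample was taken by cardiac puncture, then drug was given, and blood was drawn again 5 h later. Percent reduction in blood glucose is relative to pretreatment values.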
# [18] = test system: Monkey; test: Evaluated in normal, fasted monkey for the percentage reduction in blood glucose level as compared to pretreatment blood glucose values at a dose of 70 mg of free base / kg body weight administered orally; format: functional, Cercopithecidae; in short: as §1
# [19] = test system: Rattus norvegicus; test: Compound was evaluated for the blood sugar lowering (hypoglycemic activity ) in the glucose-primed rat at a dose of 50 mg of base/kg; format: functional; in short: as §4
# [20] = as §3; settings: both, CF-1, rat, in vivo, po
# [21] = test system: Rattus norvegicus; test: Evaluated in glucose-primed, fasted rat for the percentage reduction in blood glucose level as compared to control groups at a dose of 25 mg of free base / kg body weight administered orally; format: functional; in short: as §4
# [22] = test system: Rattus norvegicus; test: Evaluated in glucose-primed, fasted rat for the percentage reduction in blood glucose level as compared to control groups at a dose of 10 mg of free base / kg body weight administered orally; format: functional; in short: as §4
# [23] = test system: Rattus norvegicus; test: Evaluated in alloxanized, diabetic rat for the percentage reduction in blood glucose level as compared to pretreatment blood glucose values at a dose of 200 mg of free base / kg body weight administered orally; format: functional; in short: as §6
# [24] = test system: Cavia porcellus; test: Evaluated in normal, fasted guinea pig for the percentage reduction in blood glucose level after 5 hr as compared to pretreatment blood glucose values at a dose of 100 mg of free base / kg body weight administered orally; format: functional; in short: as §7
# [25] = test system: Cavia porcellus; test: Evaluated in normal, fasted guinea pig for the percentage reduction in blood glucose level after 5 hr as compared to pretreatment blood glucose values at a dose of 125 mg of free base / kg body weight administered orally; format: functional; in short: as §7
# [26] = test system: Cavia porcellus; test: Evaluated in normal, fasted guinea pig for the percentage reduction in blood glucose level after 5 hr as compared to pretreatment blood glucose values at a dose of 150 mg of free base / kg body weight administered orally; format: functional; in short: as §7
# [27] = test system: Cavia porcellus; test: Evaluated in normal, fasted guinea pig for the percentage reduction in blood glucose level after 5 hr as compared to pretreatment blood glucose values at a dose of 160 mg of free base / kg body weight administered orally; format: functional; in short: as §7
# [28] = test system: Monkey; test: Evaluated in normal, fasted monkey for the percentage reduction in blood glucose level after 5 hr as compared to pretreatment blood glucose values at a dose of 20 mg of free base / kg body weight administered orally; format: functional, Cercopithecidae; in short: as §1
# [29] = test system: Monkey; test: Evaluated in normal, fasted monkey for the percentage reduction in blood glucose level after 5 hr as compared to pretreatment blood glucose values at a dose of 40 mg of free base / kg body weight administered orally; format: functional, Cercopithecidae; in short: as §1
# [30] = test system: Rattus norvegicus; test: Evaluated in glucose-primed, fasted rat for the percentage reduction in blood glucose level after 2 hr as compared to control groups at a dose of 250 mg of free base / kg body weight administered orally; format: functional; in short: as §4
# [31] = test system: Rattus norvegicus; test: Evaluated in glucose-primed, fasted rat for the percentage reduction in blood glucose level after 2 hr as compared to control groups at a dose of 500 mg of free base / kg body weight administered orally; format: functional; in short: as §4
# [32] = test system: Rattus norvegicus; test: Evaluated in glucose-primed, fasted rat for the percentage reduction in blood glucose level after 2 hr as compared to control groups at a dose of 10 mg of free base / kg body weight administered orally; format: functional; in short: as §4
# [33] = test system: Rattus norvegicus; test: Evaluated in glucose-primed, fasted rat for the percentage reduction in blood glucose level after 2 h as compared to control groups at a dose of 25 mg of free base / kg body weight administered orally; format: functional; in short: as §4
# [34] = test system: Rattus norvegicus; test: Evaluated in glucose primed, adrenalectomized rat for the percentage reduction in blood glucose level after 2 hr as compared to pretreatment blood glucose values at a dose of 10 mg of free base / kg body weight administered orally; format: functional; in short: as §5
# [35] = test system: Rattus norvegicus; test: Evaluated in glucose primed, adrenalectomized rat for the percentage reduction in blood glucose level after 2 hr as compared to pretreatment blood glucose values at a dose of 20 mg of free base / kg body weight administered orally; format: functional; in short: as §5
smiles,measurement,setting,value
Br.CC(C)N(CCOc1ccc(N/C(=N\c2ccccc2)c2ccccc2)cc1)C(C)C,Reduction,[1],0%
same,Reduction,[2],31.9%
same,Reduction,[3],45%
same,LD50,[4],273 mg/kg
same,LD50,[5],900 mg/kg
same,Change,[6],31.2%
same,Reduction,[7],12.9%
same,Reduction,[8],31.2%
same,Reduction,[9],32%
same,Reduction,[10],33.4%
same,Reduction,[11],16.5%
same,Reduction,[12],37.3%
same,Reduction,[13],10.6%
Br.c1ccc(/N=C(\Nc2ccc(OCCN3CCCC3)cc2)c2ccccc2)cc1,LD50,[14],117 mg/kg
same,LD50,[15],500 mg/kg
same,Change,[16],35%
Br.CC(C)N(CCCOc1ccc(N/C(=N\c2ccccc2)c2ccccc2)cc1)C(C)C,Reduction,[17],33.5% and 20%
same,Reduction,[1],0%
same,Reduction,[2],26.5%
same,Reduction,[3],32.3%
same,Reduction,[18],39%
same,LD50,[4],140 mg/kg
same,Change,[19],32.2%
same,LD50,[20],347 mg/kg
same,Reduction,[21],21.2%
same,Reduction,[7],32.2%
same,Reduction,[22],10.9%
same,Reduction,[10],30.6%
same,Reduction,[11],15%
same,Reduction,[23],21.5%
Cc1ccc(S(=O)(=O)NC(=O)NN2CCCCCC2)cc1 [TOLAZAMIDE],Reduction,[24],33.5%
same,Reduction,[25],26.7%
same,Reduction,[26],30.4%
same,Reduction,[27],25%
same,Reduction,[28],11%
same,Reduction,[29],26.7%
same,Reduction,[30],42.9%
same,Reduction,[31],51.1%
same,Reduction,[32],28.1%
same,Reduction,[33],50%
same,Reduction,[11],0%
same,Reduction,[34],75.8%
same,Reduction,[35],85.6%
